Experimental data taken from ChEMBL document CHEMBL4619776, “Probing the Plasticity in the Active Site of Protein N-terminal Methyltransferase 1 Using Bisubstrate Analogues” (J Med Chem, 2020).
pIC50, pKd, pKi: −log10 of the molar value. Activity calls are given as the source filed them. The rule behind the calls is not given here. Numbered stars: 1 amine (or outer) side, 2 acyl side, 3 side chain; on linkers, the order of the positions; unused ones are H or OH. Square brackets hold non-standard residues; d marks the D form. Peptide text beside a SMILES is read from it. X1 = Nc1ncnc2c1ncn2[C@@H]1O[C@H](CSCCCN(CC(=O)[*:2])[*:1])[C@@H](O)[C@H]1O; Nlys = NCCCCNCC(=O)O

What was measured:
[1] = target: T1, N-terminal Xaa-Pro-Lys N-methyltransferase 1 (Homo sapiens) (UniProt Q9BV86); assay: Substrate activity at NTMT1 (unknown origin) assessed as compound methylation at 10 uM incubated overnight by MALDI-MS methylation assay
T1 sequence (whole entry): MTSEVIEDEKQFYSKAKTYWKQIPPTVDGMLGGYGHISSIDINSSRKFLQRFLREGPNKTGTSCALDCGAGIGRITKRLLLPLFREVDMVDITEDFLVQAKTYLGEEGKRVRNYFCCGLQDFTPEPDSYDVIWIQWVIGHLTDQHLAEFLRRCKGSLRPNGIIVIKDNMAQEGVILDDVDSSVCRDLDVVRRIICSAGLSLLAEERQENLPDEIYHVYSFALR
Summary of the method: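 Compound (10 µM) incubated overnight at 37 °C with 0.1 µM NTMT1 and 3 µM SAM in 20 mM Tris pH 7.5, 50 mM KCl. Quenched 1:1 with 20 mM NH4H2PO4, 0.4% TFA in 1:1 acetonitrile/water. Methylated compound detected by MALDI-MS with 2,5-dihydroxybenzoic acid matrix.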

[2] = target: T2, N-terminal Xaa-Pro-Lys N-methyltransferase 1 (Homo sapiens, UniProt Q9BV86); assay: Inhibition of NTMT1 (unknown origin) pre-incubated for 10 mins before GPKRIA peptide substrate addition and measured after 20 mins by MALDI-MS methylation assay
T2 sequence (Q9BV86 whole entry): T1 sequence (whole entry)

[3] = target: T2, N-terminal Xaa-Pro-Lys N-methyltransferase 1; assay: Inhibition of NTMT1 (unknown origin) pre-incubated for 10 mins before GPKRIA peptide substrate addition by SAHH coupled fluorescence assay; conditions: for pIC50: read-out: IC50
Summary of the method: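 Inhibitor at 0.15 nM–10 μM, preincubated 10 min. Reaction started with 0.5 μM GPKRIA (Km). Fluorescence read at ex 400/em 465 nm; IC50 derived.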

[4] = target: N-terminal Xaa-Pro-Lys N-methyltransferase 2 (Homo sapiens, UniProt Q5VVY1); assay: Binding affinity to […] (unknown origin) by ITC assay
Chain of N-terminal Xaa-Pro-Lys N-methyltransferase 2 (Q5VVY1 whole entry): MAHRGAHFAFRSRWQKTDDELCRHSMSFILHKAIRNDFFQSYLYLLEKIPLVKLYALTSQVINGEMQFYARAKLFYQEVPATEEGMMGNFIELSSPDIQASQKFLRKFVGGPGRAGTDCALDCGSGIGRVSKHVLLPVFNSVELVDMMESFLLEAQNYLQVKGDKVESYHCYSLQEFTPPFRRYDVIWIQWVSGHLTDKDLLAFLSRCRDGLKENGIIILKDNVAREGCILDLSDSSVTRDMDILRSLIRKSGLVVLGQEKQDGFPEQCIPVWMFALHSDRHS
Summary of the method: (§1)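 Purified NTMT1 or NTMT2 at 30–50 μM in the cell; compound at 0.5–1 mM in the same buffer, titrated in as 26 injections of 10 μl spaced 180 s. Data fitted to a one-site or two-site binding model.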

[5] = target: T2, N-terminal Xaa-Pro-Lys N-methyltransferase 1; assay: Binding affinity to NTMT1 (unknown origin) assessed as binding constant Kd2 by ITC assay; summary of the method: as §1
[6] = target: T2, N-terminal Xaa-Pro-Lys N-methyltransferase 1; assay: Binding affinity to NTMT1 (unknown origin) assessed as binding constant Kd1 by ITC assay; summary of the method: as §1
[7] = target: T2, N-terminal Xaa-Pro-Lys N-methyltransferase 1; assay: Time dependent inhibition of NTMT1 (unknown origin) pre-incubated for 10 mins before GPKRIA peptide substrate addition by SAHH coupled fluorescence assay based Morrison's quadratic equation analysis
[8] = target: T2, N-terminal Xaa-Pro-Lys N-methyltransferase 1; assay: Time dependent inhibition of NTMT1 (unknown origin) pre-incubated for 120 mins before GPKRIA peptide substrate addition by SAHH coupled fluorescence assay based Morrison's quadratic equation analysis
[9] = target: T2, N-terminal Xaa-Pro-Lys N-methyltransferase 1; assay: Time dependent inhibition of NTMT1 (unknown origin) pre-incubated for 30 mins before GPKRIA peptide substrate addition by SAHH coupled fluorescence assay based Morrison's quadratic equation analysis
[10] = target: T2, N-terminal Xaa-Pro-Lys N-methyltransferase 1; assay: Time dependent inhibition of NTMT1 (unknown origin) pre-incubated for 90 mins before GPKRIA peptide substrate addition by SAHH coupled fluorescence assay based Morrison's quadratic equation analysis
[11] = target: T2, N-terminal Xaa-Pro-Lys N-methyltransferase 1; assay: Time dependent inhibition of NTMT1 (unknown origin) pre-incubated for 60 mins before GPKRIA peptide substrate addition by SAHH coupled fluorescence assay based Morrison's quadratic equation analysis
[12] = target: Adenosylhomocysteinase (Homo sapiens) (UniProt P23526); assay: Inhibition of SAHH (unknown origin) at 30 uM relative to control
Chain of Adenosylhomocysteinase (Homo sapiens) (P23526 2-432 limits assumed): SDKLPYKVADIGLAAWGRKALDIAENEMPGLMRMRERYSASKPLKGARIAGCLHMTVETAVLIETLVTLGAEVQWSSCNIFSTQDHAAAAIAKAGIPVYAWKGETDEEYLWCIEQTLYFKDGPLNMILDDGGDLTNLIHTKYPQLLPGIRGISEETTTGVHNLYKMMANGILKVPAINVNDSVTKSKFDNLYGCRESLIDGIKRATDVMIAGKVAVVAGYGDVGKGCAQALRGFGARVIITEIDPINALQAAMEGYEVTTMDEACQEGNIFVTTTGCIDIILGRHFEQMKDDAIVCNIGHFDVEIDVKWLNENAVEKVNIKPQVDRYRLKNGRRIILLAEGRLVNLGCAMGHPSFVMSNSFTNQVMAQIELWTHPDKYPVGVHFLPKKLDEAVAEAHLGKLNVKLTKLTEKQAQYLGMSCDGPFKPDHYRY

[13] = target: T3, Histone-lysine N-methyltransferase SETD7 (Homo sapiens) (UniProt Q8WTS6); assay: Inhibition of SETD7 (unknown origin) at 100 uM
T3 sequence (whole entry): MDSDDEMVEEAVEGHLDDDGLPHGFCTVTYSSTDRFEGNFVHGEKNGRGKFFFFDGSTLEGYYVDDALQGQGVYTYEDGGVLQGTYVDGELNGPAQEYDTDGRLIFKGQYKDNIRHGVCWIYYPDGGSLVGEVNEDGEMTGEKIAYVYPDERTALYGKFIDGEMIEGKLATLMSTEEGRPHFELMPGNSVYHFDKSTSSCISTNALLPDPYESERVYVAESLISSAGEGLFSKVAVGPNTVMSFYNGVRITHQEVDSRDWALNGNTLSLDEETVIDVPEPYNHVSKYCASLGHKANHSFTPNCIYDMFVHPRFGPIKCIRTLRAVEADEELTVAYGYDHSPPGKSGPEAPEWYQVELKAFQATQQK

[14] = target: T4, Nicotinamide N-methyltransferase (Homo sapiens) (UniProt P40261); assay: Inhibition of NNMT (unknown origin) at 100 uM
T4 sequence (whole entry): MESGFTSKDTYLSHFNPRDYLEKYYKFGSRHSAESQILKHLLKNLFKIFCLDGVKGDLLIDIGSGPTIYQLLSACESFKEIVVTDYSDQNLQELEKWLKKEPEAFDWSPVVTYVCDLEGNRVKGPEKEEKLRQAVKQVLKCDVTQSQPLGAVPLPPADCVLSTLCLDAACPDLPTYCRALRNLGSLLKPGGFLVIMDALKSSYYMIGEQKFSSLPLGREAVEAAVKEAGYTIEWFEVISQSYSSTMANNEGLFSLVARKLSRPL

[15] = target: T5, Histone-lysine N-methyltransferase EHMT2 (Homo sapiens) (UniProt Q96KQ7); assay: Inhibition of G9a (unknown origin) at 100 uM
T5 sequence (whole entry): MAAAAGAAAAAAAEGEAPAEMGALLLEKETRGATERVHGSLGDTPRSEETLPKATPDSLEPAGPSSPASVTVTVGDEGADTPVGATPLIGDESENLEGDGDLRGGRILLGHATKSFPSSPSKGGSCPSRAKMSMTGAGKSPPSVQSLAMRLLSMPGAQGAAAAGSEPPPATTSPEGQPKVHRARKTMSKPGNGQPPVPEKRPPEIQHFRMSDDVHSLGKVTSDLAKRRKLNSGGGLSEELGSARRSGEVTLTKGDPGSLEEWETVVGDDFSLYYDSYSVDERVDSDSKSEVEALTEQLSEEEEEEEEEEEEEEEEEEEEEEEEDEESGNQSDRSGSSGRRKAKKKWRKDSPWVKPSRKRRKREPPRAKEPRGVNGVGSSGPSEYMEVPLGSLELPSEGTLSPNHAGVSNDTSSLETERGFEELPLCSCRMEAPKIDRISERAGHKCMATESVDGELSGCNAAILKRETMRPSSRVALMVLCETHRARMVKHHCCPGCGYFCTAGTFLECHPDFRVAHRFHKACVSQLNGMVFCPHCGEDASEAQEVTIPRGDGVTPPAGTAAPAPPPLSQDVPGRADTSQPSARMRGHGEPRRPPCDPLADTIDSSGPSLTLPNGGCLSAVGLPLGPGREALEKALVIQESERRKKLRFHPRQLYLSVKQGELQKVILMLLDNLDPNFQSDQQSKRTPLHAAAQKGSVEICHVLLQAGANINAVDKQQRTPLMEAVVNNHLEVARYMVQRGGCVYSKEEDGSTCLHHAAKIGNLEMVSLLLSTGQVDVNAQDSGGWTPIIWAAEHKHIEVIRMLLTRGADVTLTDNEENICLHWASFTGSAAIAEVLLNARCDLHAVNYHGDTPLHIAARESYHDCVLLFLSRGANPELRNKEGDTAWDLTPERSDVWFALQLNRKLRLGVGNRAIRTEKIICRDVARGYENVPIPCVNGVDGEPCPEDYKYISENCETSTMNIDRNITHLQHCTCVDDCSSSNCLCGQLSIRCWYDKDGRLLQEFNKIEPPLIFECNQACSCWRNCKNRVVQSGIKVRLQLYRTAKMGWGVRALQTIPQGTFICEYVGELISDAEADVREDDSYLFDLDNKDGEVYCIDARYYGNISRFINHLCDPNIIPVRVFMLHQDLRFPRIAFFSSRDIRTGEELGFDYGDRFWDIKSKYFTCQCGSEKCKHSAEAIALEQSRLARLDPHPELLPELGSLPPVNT

[16] = target: Protein arginine N-methyltransferase 1 (Homo sapiens) (UniProt Q99873); assay: Inhibition of PRMT1 (unknown origin) at 30 uM relative to control
Chain of Protein arginine N-methyltransferase 1 (Homo sapiens) (Q99873 whole entry, looked up): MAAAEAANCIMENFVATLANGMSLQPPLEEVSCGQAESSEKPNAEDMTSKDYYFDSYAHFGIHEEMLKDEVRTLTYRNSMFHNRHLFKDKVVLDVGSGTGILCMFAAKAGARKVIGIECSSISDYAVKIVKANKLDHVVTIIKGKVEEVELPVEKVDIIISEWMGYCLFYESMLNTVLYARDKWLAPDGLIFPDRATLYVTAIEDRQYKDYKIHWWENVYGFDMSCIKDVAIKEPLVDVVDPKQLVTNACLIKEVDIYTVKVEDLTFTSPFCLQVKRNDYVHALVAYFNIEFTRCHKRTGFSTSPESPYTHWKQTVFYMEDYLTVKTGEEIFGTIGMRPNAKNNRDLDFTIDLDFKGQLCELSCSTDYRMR

[17] = target: Protein arginine N-methyltransferase 3 (Homo sapiens) (UniProt O60678); assay: Inhibition of PRMT3 (unknown origin) at 30 uM pre-incubated for 10 mins before H4-21 peptide addition in presence of SAM relative to control
Chain of Protein arginine N-methyltransferase 3 (Homo sapiens) (O60678 2-531 limits assumed): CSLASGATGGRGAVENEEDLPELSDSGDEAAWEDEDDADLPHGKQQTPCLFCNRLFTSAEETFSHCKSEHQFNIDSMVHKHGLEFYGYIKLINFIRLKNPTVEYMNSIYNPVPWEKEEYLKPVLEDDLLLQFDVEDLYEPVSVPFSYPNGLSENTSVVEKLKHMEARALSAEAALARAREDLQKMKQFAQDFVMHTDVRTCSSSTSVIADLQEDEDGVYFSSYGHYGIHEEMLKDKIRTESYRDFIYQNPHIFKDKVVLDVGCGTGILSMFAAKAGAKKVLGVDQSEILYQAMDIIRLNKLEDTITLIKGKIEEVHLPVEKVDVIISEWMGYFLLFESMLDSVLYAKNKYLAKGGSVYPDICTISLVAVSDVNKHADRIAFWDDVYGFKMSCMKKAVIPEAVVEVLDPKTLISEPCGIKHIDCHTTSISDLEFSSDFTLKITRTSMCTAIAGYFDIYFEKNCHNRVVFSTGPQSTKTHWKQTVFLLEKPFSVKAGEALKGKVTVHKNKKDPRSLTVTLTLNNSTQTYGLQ

[18] = test system: Trypanosoma brucei; assay: Inhibition of Trypanosoma brucei PRMT7 at 30 uM relative to control

## CC[C@H](C)[C@H](NC(=O)[C@H](CCCNC(=N)N)NC(=O)[C@H](CCCCN)NC(=O)[C@@H]1CCCN1C(=O)CNCCCCN)C(=O)N[C@@H](C)C(N)=O (H-[Nlys]PKRIA-NH2)
[1]
  Activity: Active

## Nc1ncnc2c1ncn2[C@@H]1O[C@H](CNCC[C@H](N)C(=O)O)[C@@H](O)[C@H]1O
[2]
  pIC50: < 5.00

## N=C(N)NCCC[C@H](NC(=O)[C@H](CCCCN)NC(=O)[C@@H]1CCCN1C(=O)CNCCCCN(CC[C@H](N)C(=O)O)C[C@H]1O[C@@H](n2cnc3c(N)ncnc32)[C@H](O)[C@@H]1O)C(N)=O
[3]
  pIC50: 7.08

## NCCCCN(CC[C@H](N)C(=O)O)C[C@H]1O[C@@H](n2cnc3c(N)ncnc32)[C@H](O)[C@@H]1O
[3]
  pIC50: < 5.00

## CC[C@H](C)[C@H](NC(=O)[C@H](CCCNC(=N)N)NC(=O)[C@H](CCCCN)NC(=O)[C@@H]1CCCN1C(=O)CNCCCCCN(CC[C@H](N)C(=O)O)C[C@H]1O[C@@H](n2cnc3c(N)ncnc32)[C@H](O)[C@@H]1O)C(=O)N[C@@H](C)C(N)=O
[3]
  IC50: Not Active
[4]
  Kd: Not Active
[5]
  pKd: 6.32
[6]
  pKd: 5.80

## CC[C@H](C)[C@H](NC(=O)[C@H](CCCNC(=N)N)NC(=O)[C@H](CCCCN)NC(=O)[C@@H]1CCCN1C(=O)CNCCN(CC[C@H](N)C(=O)O)C[C@H]1O[C@@H](n2cnc3c(N)ncnc32)[C@H](O)[C@@H]1O)C(=O)N[C@@H](C)C(N)=O
[7]
  pKi: 7.00
[3]
  pIC50: 6.59
[8]
  pKi: 8.27
[4]
  Kd: Not Active
[9]
  pKi: 8.17
[10]
  pKi: 8.31
[5]
  pKd: 7.33
[11]
  pKi: 8.09
[6]
  pKd: 6.01

## N=C(N)NCCC[C@H](NC(=O)[C@H](CCCCN)NC(=O)[C@@H]1CCCN1C(=O)CNCCCN(CC[C@H](N)C(=O)O)C[C@H]1O[C@@H](n2cnc3c(N)ncnc32)[C@H](O)[C@@H]1O)C(N)=O
[3]
  pIC50: 6.70

## CC[C@H](C)[C@H](NC(=O)[C@H](CCCNC(=N)N)NC(=O)[C@H](CCCCN)NC(=O)[C@@H]1CCCN1C(=O)CNCCCN(CC[C@H](N)C(=O)O)C[C@H]1O[C@@H](n2cnc3c(N)ncnc32)[C@H](O)[C@@H]1O)C(=O)N[C@@H](C)C(N)=O
[7]
  pKi: 7.39
[3]
  pIC50: 6.89
[8]
  pKi: 8.89
[4]
  Kd: Not Active
[9]
  pKi: 8.62
[10]
  pKi: 8.60
[5]
  pKd: 7.39
[11]
  pKi: 9.11
[6]
  pKd: 5.62

## CC[C@H](C)[C@H](NC(=O)[C@H](CCCNC(=N)N)NC(=O)[C@H](CCCCN)NC(=O)[C@@H]1CCCN1C(=O)CNCCCCNCC[C@H](N)C(=O)O)C(=O)N[C@@H](C)C(N)=O
[1]
  Activity: Active

## CC[C@H](C)[C@H](NC(=O)[C@H](CCCNC(=N)N)NC(=O)[C@H](CCCCN)NC(=O)[C@@H]1CCCN1C(=O)CNCCCSC[C@H]1O[C@@H](n2cnc3c(N)ncnc32)[C@H](O)[C@@H]1O)C(=O)N[C@@H](C)C(N)=O (H-[X1]PKRIA-NH2)
[1]
  Activity: Active

## CC[C@H](C)[C@H](NC(=O)[C@H](CCCNC(=N)N)NC(=O)[C@H](CCCCN)NC(=O)[C@@H]1CCCN1C(=O)CNCCCCN(CC[C@H](N)C(=O)O)C[C@H]1O[C@@H](n2cnc3c(N)ncnc32)[C@H](O)[C@@H]1O)C(=O)N[C@@H](C)C(N)=O
[12]
  inhibition: < 50%
[7]
  pKi: 7.82
[13]
  inhibition: inactive
[3]
  pIC50: 7.09
[14]
  inhibition: inactive
[8]
  pKi: 9.89
[4]
  Kd: Not Active
[9]
  pKi: 9.31
[15]
  inhibition: inactive
[16]
  inhibition: < 50%
[10]
  pKi: 9.21
[5]
  pKd: 8.61
[11]
  pKi: 9.14
[17]
  inhibition: < 50%
[18]
  inhibition: < 50%
[6]
  pKd: 6.51

## N=C(N)NCCC[C@H](NC(=O)[C@H](CCCCN)NC(=O)[C@@H]1CCCN1C(=O)CNCCN(CC[C@H](N)C(=O)O)C[C@H]1O[C@@H](n2cnc3c(N)ncnc32)[C@H](O)[C@@H]1O)C(N)=O
[3]
  pIC50: 6.49
